Measurements as given in ChEMBL document CHEMBL1131138, “A novel class of orally active non-peptide bradykinin B2 receptor antagonists. 3. Discovering bioisosteres of the imidazo[1,2-a] pyridine moiety” (J Med Chem, 1998).

System: Cavia porcellus
Test: In vivo inhibition of Bradykinin induced Bronchoconstriction in anaesthetized guinea pig following 1 mg/kg p.o.
Format: functional
Conditions: route oral
Method in brief: (§1)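 Male Hartley guinea pigs (470–750 g), fasted overnight, anesthetized with ip pentobarbital (30 mg/kg) and ventilated at 10 mL/kg, 60 breaths/min. Given alcuronium (0.5 mg/kg iv) and propranolol (10 mg/kg sc). BK 5 μg/kg iv, with bronchoconstriction read as peak pulmonary insufflation pressure (modified Konzett–Rössler).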

Compared with Cc1ccc2cccc(OCc3c(Cl)ccc(N(C)C(=O)CNC(=O)/C=C/c4ccccc4)c3Cl)c2n1, CC(=O)Nc1ccc(/C=C/C(=O)NCC(=O)N(C)c2ccc(Cl)c(COc3cccc4ccc(C)nc34)c2Cl)cc1 is higher in inhibition in vivo at 1 mg/kg: 25.2% for the first, 80% for the second.

Compared with Cc1ccc2cccc(OCc3c(Cl)ccc(N(C)C(=O)CNC(=O)/C=C/c4ccc(C(=O)Nc5cccnc5)cc4)c3Cl)c2n1, Cc1ccc2cccc(OCc3c(Cl)ccc(N(C)C(=O)CNC(=O)/C=C/c4ccc(C(=O)Nc5ccncc5)nc4)c3Cl)c2n1 is higher in inhibition in vivo at 1 mg/kg: 46.8% for the first, 60% for the second.

First: COc1nc2c(OCc3c(Cl)ccc(N(C)C(=O)CNC(=O)/C=C/c4ccc(C(=O)N(C)C)cc4)c3Cl)cccc2n1C
Second: Cc1ccc2cccc(OCc3c(Cl)ccc(N(C)C(=O)CNC(=O)/C=C/c4ccc(C(=O)N(C)C)cc4)c3Cl)c2n1
The inhibition in vivo at 1 mg/kg of the first is lower: 87.7% for the first, 89.7% for the second.

Compared with CNC(=O)c1ccc(/C=C/C(=O)NCC(=O)N(C)c2ccc(Cl)c(COc3cccc4ccc(C)nc34)c2Cl)cn1, COc1nc2c(OCc3c(Cl)ccc(N(C)C(=O)CNC(=O)/C=C/c4ccc(NC(C)=O)nc4)c3Cl)cccc2n1C is lower in inhibition in vivo at 1 mg/kg: 93.9% for the first, 55.4% for the second.

COc1nc2c(OCc3c(C)ccc(N(C)C(=O)CNC(=O)/C=C/c4ccc(NC(C)=O)nc4)c3C)cccc2n1C gave an inhibition in vivo at 1 mg/kg of 98.4%.

System: Cavia porcellus
Test: Inhibition of Bradykinin induced Bronchoconstriction in anaesthetized guinea pig at 0.32mg/kg, po
Format: functional
Conditions: not given
Method in brief: as §1

First: CC(=O)Nc1ccc(/C=C/C(=O)NCC(=O)N(C)c2ccc(Cl)c(COc3cccc4ccc(C)nc34)c2Cl)cc1
Second: Cc1ccc2cccc(OCc3c(Cl)ccc(N(C)C(=O)CNC(=O)/C=C/c4ccc(C(=O)N(C)C)cc4)c3Cl)c2n1
The inhibition in vivo at 0.32 mg/kg of the first is lower: 33.2% for the first, 50.8% for the second.

First: CNC(=O)c1ccc(/C=C/C(=O)NCC(=O)N(C)c2ccc(Cl)c(COc3cccc4ccc(C)nc34)c2Cl)cn1
Second: COc1nc2c(OCc3c(C)ccc(N(C)C(=O)CNC(=O)/C=C/c4ccc(NC(C)=O)nc4)c3C)cccc2n1C
The inhibition in vivo at 0.32 mg/kg of the first is lower: 68.4% for the first, 75.2% for the second.

Target: T1, B2 bradykinin receptor (Homo sapiens, UniProt P30411)
T1 sequence (P30411 whole entry): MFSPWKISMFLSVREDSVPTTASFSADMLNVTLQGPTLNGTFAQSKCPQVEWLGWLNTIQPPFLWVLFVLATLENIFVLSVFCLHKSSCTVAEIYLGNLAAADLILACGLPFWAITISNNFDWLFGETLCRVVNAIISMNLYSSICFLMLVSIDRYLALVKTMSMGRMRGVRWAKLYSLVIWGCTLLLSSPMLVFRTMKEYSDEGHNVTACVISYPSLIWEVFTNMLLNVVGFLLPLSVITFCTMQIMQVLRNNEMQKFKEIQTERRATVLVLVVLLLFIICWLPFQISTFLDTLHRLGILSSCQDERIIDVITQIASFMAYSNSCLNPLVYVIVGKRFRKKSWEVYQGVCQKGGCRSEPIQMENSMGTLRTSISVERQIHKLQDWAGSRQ
Test: Concentration required to inhibit specific binding of [3H]BK (1.2 nM) to A-431 cells (human epidermoid carcinoma) which express Bradykinin receptor B2 by 50%.
Format: cell-based
Conditions: not given

Molecule Cc1ccc2cccc(OCc3c(Cl)ccc(N(C)C(=O)CNC(=O)/C=C/c4cccc(C(=O)N(C)C)c4)c3Cl)c2n1 has an IC50 of 14 nM.

Target: T2, B2 bradykinin receptor (Cavia porcellus, UniProt O70526)
T2 sequence (O70526 whole entry): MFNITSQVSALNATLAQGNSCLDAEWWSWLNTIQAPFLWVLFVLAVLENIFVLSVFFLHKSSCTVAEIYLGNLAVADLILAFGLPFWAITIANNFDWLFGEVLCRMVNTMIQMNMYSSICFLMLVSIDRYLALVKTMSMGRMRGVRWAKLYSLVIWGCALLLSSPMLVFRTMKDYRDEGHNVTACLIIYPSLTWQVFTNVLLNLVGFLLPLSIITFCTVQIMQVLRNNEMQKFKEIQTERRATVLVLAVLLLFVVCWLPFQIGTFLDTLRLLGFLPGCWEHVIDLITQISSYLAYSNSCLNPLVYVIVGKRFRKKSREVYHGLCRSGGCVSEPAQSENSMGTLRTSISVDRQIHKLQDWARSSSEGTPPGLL
Test: Concentration required to inhibit specific binding of [ 3H]BK (0.06 nM) to Bradykinin receptor B2 in guinea pig ileum membrane preparations by 50%.
Format: cell membranes
Conditions: not given
Method in brief: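 Ileal membranes from male Hartley guinea pigs (0.2 mg protein/mL) in TES buffer pH 6.8 with phenanthroline, bacitracin, DTT, captopril and BSA. Incubated with 0.06 nM [3H]BK plus compound for 60 min at room temperature, then filtered through GF/B and counted by scintillation.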

Cc1ccc2cccc(OCc3c(Cl)ccc(N(C)C(=O)CNC(=O)/C=C/c4cccc(C(=O)N(C)C)c4)c3Cl)c2n1 and Cc1ccc2cccc(OCc3c(Cl)ccc(N(C)C(=O)CNC(=O)/C=C/c4ccc(C(=O)N(C)C)cc4)c3Cl)c2n1 are within 1.5-fold of each other in IC50: 1.1 nM for the first, 1.3 nM for the second.

Going from Cc1cnc2cccc(OCc3c(C)ccc(N(C)C(=O)CNC(=O)/C=C/c4ccc(N5CCCC5=O)cc4)c3C)c2n1 to COc1nc2c(OCc3c(C)ccc(N(C)C(=O)CNC(=O)/C=C/c4ccc(NC(C)=O)nc4)c3C)cccc2n1C, the IC50 falls from 2.4 nM to 0.94 nM (2.6-fold).

Cc1ccc2cccc(OCc3c(Cl)ccc(N(C)C(=O)CNC(=O)/C=C/c4ccccc4)c3Cl)c2n1 and CC(=O)Nc1ccc(/C=C/C(=O)NCC(=O)N(C)c2ccc(Cl)c(COc3cccc4ccc(C)nc34)c2Cl)cc1 are within 1.5-fold of each other in IC50: 0.69 nM for the first, 0.5 nM for the second.

First: Cc1ccc2cccc(OCc3c(Cl)ccc(N(C)C(=O)CNC(=O)/C=C/c4ccc(C(=O)Nc5cccnc5)cc4)c3Cl)c2n1
Second: Cc1ccc2cccc(OCc3c(Cl)ccc(N(C)C(=O)CNC(=O)/C=C/c4ccc(C(=O)Nc5ccncc5)nc4)c3Cl)c2n1
The IC50 of the first is 24-fold lower: 0.62 nM for the first, 15 nM for the second.

COc1nc2c(OCc3c(Cl)ccc(N(C)C(=O)CNC(=O)/C=C/c4ccc(C(=O)N(C)C)cc4)c3Cl)cccc2n1C and COc1nc2c(OCc3c(Cl)ccc(N(C)C(=O)CNC(=O)/C=C/c4ccc(NC(C)=O)nc4)c3Cl)cccc2n1C are within 1.5-fold of each other in IC50: 0.94 nM for the first, 0.65 nM for the second.

CNC(=O)c1ccc(/C=C/C(=O)NCC(=O)N(C)c2ccc(Cl)c(COc3cccc4ccc(C)nc34)c2Cl)cn1 showed an IC50 of 0.68 nM.

Target: T1, B2 bradykinin receptor
Test: Inhibition specific binding of [3H]BK (1.0 nM) to human Bradykinin receptor B2 which was expressed in CHO (Chinese hamster ovary) cells by 50%.
Format: cell-based
Conditions: not given
Method in brief: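 CHO (dhfr−) cells stably expressing human B2 receptor, seeded at 3.0 × 10^4 cells/well and cultured 1 day. Whole cells incubated with 1.0 nM [3H]BK plus compound for 2 h at 4 °C in HEPES/N-methyl-D-glucamine buffer pH 7.2 with bacitracin, enalaprilat and BSA. Washed, solubilized in SDS/NaOH and counted. Nonspecific binding with 1 μM BK; DMSO below 3%; three experiments.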

First: Cc1cnc2cccc(OCc3c(C)ccc(N(C)C(=O)CNC(=O)/C=C/c4ccc(N5CCCC5=O)cc4)c3C)c2n1
Second: COc1nc2c(OCc3c(C)ccc(N(C)C(=O)CNC(=O)/C=C/c4ccc(NC(C)=O)nc4)c3C)cccc2n1C
The IC50 of the first is 5.4-fold higher: 46 nM for the first, 8.5 nM for the second. The second is the more potent here.

Compared with Cc1ccc2cccc(OCc3c(Cl)ccc(N(C)C(=O)CNC(=O)/C=C/c4ccccc4)c3Cl)c2n1, CC(=O)Nc1ccc(/C=C/C(=O)NCC(=O)N(C)c2ccc(Cl)c(COc3cccc4ccc(C)nc34)c2Cl)cc1 is 180-fold lower in IC50: 340 nM for the first, 1.9 nM for the second. The second is the more potent here.

First: Cc1ccc2cccc(OCc3c(Cl)ccc(N(C)C(=O)CNC(=O)/C=C/c4ccc(C(=O)Nc5cccnc5)cc4)c3Cl)c2n1
Second: Cc1ccc2cccc(OCc3c(Cl)ccc(N(C)C(=O)CNC(=O)/C=C/c4ccc(C(=O)Nc5ccncc5)nc4)c3Cl)c2n1
The IC50 of the first is 3-fold higher: 7.5 nM for the first, 2.5 nM for the second.

Compared with COc1nc2c(OCc3c(Cl)ccc(N(C)C(=O)CNC(=O)/C=C/c4ccc(C(=O)N(C)C)cc4)c3Cl)cccc2n1C, Cc1ccc2cccc(OCc3c(Cl)ccc(N(C)C(=O)CNC(=O)/C=C/c4ccc(C(=O)N(C)C)cc4)c3Cl)c2n1 is 3.6-fold lower in IC50: 14 nM for the first, 3.9 nM for the second. The second is the more potent here.

CNC(=O)c1ccc(/C=C/C(=O)NCC(=O)N(C)c2ccc(Cl)c(COc3cccc4ccc(C)nc34)c2Cl)cn1 and COc1nc2c(OCc3c(Cl)ccc(N(C)C(=O)CNC(=O)/C=C/c4ccc(NC(C)=O)nc4)c3Cl)cccc2n1C are within 1.5-fold of each other in IC50: 4.6 nM for the first, 4.2 nM for the second.
